According to ChEMBL document CHEMBL1139126, “Diazenedicarboxamides as inhibitors of D-alanine-D-alanine ligase (Ddl)” (Bioorg Med Chem Lett, 2007):
Converted amounts (≈) assume the structure as drawn.

Tests used:
Escherichia coli [1] = assay: Inhibition of Escherichia coli DdlB assessed as residual activity at 500 uM
Method in brief: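 Endpoint phosphate-release assay using purified DdlB with 500 µM test compound, 700 µM D-Ala, 500 µM ATP, in 38.5 mM Hepes pH 8.0 with MgCl2, (NH4)2SO4 and 5% DMSO. Run 30 min at 37 °C, then Biomol reagent and A650 read. Residual activity relative to an uninhibited assay. Mean of two independent experiments.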

[2] = Inhibition of Escherichia coli DdlB
Method in brief: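 Purified E. coli DdlB in 38.5 mM Hepes pH 8.0, 3.25 mM MgCl2, 6.5 mM (NH4)2SO4, 700 µM D-Ala, 500 µM ATP, 5% DMSO, with a range of inhibitor concentrations. Incubated 30 min at 37 °C. Released phosphate detected by Biomol reagent, A650 after 5 min. IC50 taken from residual activity versus no-inhibitor control. Means of two independent experiments.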

Staphylococcus aureus = assay: Antibacterial activity against Staphylococcus aureus 8325-4; assay type: functional
Method in brief: (§1)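 Broth microdilution MIC in IsoSensitest broth; inoculum 10⁴ cells per mL for E. coli, 10⁶ cells per mL for S. aureus. Compounds in 2-fold dilution series prepared in 50% DMSO. Incubated 16 h at 37 °C with OD600 read every 10 min, shaken 30 s before each read. MIC = lowest concentration preventing growth.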

Escherichia coli [3] = assay: Antibacterial activity against Escherichia coli 1411; assay type: functional; method in brief: as §1
Escherichia coli [4] = assay: Antibacterial activity against acrAB deficient Escherichia coli 1411; assay type: functional; method in brief: as §1

| Activity (Escherichia coli [1]) [%] | IC50 [2] [µM] | MIC (Staphylococcus aureus) [µg/mL] | MIC (Escherichia coli [3]) [µg/mL] | MIC (Escherichia coli [4]) [µg/mL] | SMILES |
| --- | --- | --- | --- | --- | --- |
| 33 | – | – | – | – | CCOC(=O)/N=N/C(=O)Nc1cccc(Cl)c1 |
| 1 | – | – | – | – | CCOC(=O)NNC(=O)Nc1ccccc1 |
| 2 | – | – | – | – | CN(C)CCNC(=O)NNC(=O)Nc1ccccc1 |
| – | 106 | 128 (≈ 452 µM) | 64 (≈ 226 µM) | 32 (≈ 113 µM) | O=C(/N=N/C(=O)Nc1ccccc1)NCc1ccncc1 |
| 40 | – | – | – | – | CCOC(=O)/N=N/C(=O)Nc1ccc([N+](=O)[O-])cc1 |
| – | 111 | 64 (≈ 226 µM) | 64 (≈ 226 µM) | 64 (≈ 226 µM) | O=C(/N=N/C(=O)Nc1ccccc1)NCc1ccccn1 |
| – | > 500 | – | – | – | CC(C)(C)c1ccc(NC(=O)/N=N/C(=O)NCc2ccncc2)cc1 |
| 1 | – | – | – | – | COC(=O)NNC(=O)NC1CCCCC1 |
| 0 | – | – | – | – | O=C(NCc1cccnc1)NNC(=O)Nc1ccccc1 |
| 3 | – | – | – | – | O=C(NCc1cccnc1)NNC(=O)Nc1cccc(Cl)c1 |
| – | > 500 | – | – | – | CN(C)CCNC(=O)/N=N/C(=O)Nc1ccccc1 |
| 37 | – | – | – | – | CCOC(=O)/N=N/C(=O)Nc1ccc(F)cc1 |
| 0 | – | – | – | – | CCOC(=O)NNC(=O)Nc1ccc(F)cc1 |
| 0 | – | – | – | – | CCOC(=O)NNC(=O)Nc1cccc(Cl)c1 |
| – | 36 | 128 (≈ 452 µM) | 64 (≈ 226 µM) | 64 (≈ 226 µM) | O=C(/N=N/C(=O)Nc1ccccc1)NCc1cccnc1 |
| 1 | – | – | – | – | CCOC(=O)NNC(=O)Nc1ccc([N+](=O)[O-])cc1 |
| – | 73 | 128 (≈ 425 µM) | 64 (≈ 212 µM) | 64 (≈ 212 µM) | O=C(/N=N/C(=O)Nc1ccc(F)cc1)NCc1ccncc1 |
| 5 | – | – | – | – | COC(=O)NNC(=O)NCCCl |

Second part, the compound before the results:

| SMILES | Activity (Escherichia coli [1]) [%] | IC50 [2] [µM] | MIC (Staphylococcus aureus) [µg/mL] | MIC (Escherichia coli [3]) [µg/mL] | MIC (Escherichia coli [4]) [µg/mL] |
| --- | --- | --- | --- | --- | --- |
| O=C(/N=N/C(=O)Nc1cccc(Cl)c1)NCc1ccncc1 | – | 33 | 64 (≈ 201 µM) | 64 (≈ 201 µM) | 64 (≈ 201 µM) |
| O=C(/N=N/C(=O)NCc1cccnc1)NCc1cccnc1 | – | 123 | > 256 | > 256 | > 256 |
| O=C(/N=N/C(=O)NCc1ccccn1)NCCCl | – | 119 | > 256 | > 256 | > 256 |
| O=C(/N=N/C(=O)NC1CCCCC1)NCc1ccncc1 | – | 121 | 128 (≈ 442 µM) | 256 (≈ 885 µM) | 256 (≈ 885 µM) |
| O=C(/N=N/C(=O)NCCCl)NCCCl | – | 133 | > 256 | > 256 | > 256 |
| COC(=O)/N=N/C(=O)NCCCl | 7 | – | – | – | – |
| O=C(/N=N/C(=O)NCc1ccncc1)NCCCl | – | 236 | > 256 | 128 (≈ 475 µM) | 128 (≈ 475 µM) |
| O=C(/N=N/C(=O)Nc1cccc(Cl)c1)NCc1cccnc1 | – | 15 | 256 (≈ 806 µM) | 64 (≈ 201 µM) | 64 (≈ 201 µM) |
| CCOC(=O)/N=N/C(=O)Nc1ccccc1 | 1 | – | – | – | – |
| CCC(C)c1ccc(NC(=O)/N=N/C(=O)NCCCl)cc1 (stereo not drawn) | – | 25 | > 256 | > 256 | > 256 |
| CC(C)(C)OC(=O)/N=N/C(=O)NCCCl | 7 | – | – | – | – |
| CC(C)c1ccc(NC(=O)/N=N/C(=O)NCCCl)cc1 | – | 49 | > 256 | > 256 | > 256 |
| N[C@@H]1CONC1=O [CYCLOSERINE] | – | 314 | 32 (≈ 313 µM) | 16 (≈ 157 µM) | 16 (≈ 157 µM) |
